{"source": "paper PMC5060010", "about": "(ACS chemical biology, 2013)", "key": {"mu-delta heteromer": {"biological_target": "mu-delta heteromer (Homo sapiens, UniProt P35372+P41143)", "sequence (P35372 whole entry)": "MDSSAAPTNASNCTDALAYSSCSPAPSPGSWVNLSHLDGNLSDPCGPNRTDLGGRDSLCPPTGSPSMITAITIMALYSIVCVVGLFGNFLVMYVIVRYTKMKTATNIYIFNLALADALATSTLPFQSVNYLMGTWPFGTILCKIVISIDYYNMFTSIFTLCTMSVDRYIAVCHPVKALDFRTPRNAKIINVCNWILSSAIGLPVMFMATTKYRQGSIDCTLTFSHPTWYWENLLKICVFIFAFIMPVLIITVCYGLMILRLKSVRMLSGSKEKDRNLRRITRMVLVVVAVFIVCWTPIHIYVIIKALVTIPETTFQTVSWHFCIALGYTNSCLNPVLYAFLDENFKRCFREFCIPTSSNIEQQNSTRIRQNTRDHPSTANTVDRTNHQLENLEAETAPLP", "sequence (P41143 whole entry)": "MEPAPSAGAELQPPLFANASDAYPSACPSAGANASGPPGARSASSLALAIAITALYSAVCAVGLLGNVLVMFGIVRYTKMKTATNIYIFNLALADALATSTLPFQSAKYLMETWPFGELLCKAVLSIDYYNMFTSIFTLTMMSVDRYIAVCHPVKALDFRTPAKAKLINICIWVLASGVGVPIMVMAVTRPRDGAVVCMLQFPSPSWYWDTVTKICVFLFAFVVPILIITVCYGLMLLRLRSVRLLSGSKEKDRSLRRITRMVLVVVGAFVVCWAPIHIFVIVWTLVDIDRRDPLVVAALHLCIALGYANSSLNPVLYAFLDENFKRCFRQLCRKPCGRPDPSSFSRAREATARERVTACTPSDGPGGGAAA", "assay": "immunocytochemical trafficking", "type": "cell-based", "settings": "ligand 1 μM, 30 minutes at 37°C, HEK-293 cells with FL-mu and HA-delta"}, "[1]": {"biological_target": "mu/delta opioid receptors (Homo sapiens, UniProt P35372+P41143)", "sequence (P35372 whole entry)": "as the sequence (P35372 whole entry) above", "sequence (P41143 whole entry)": "as the sequence (P41143 whole entry) above", "type": "cell-based", "settings": "mu/delta HEK-293 cells", "in_short": "(§1)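 Calcium release measured in HEK-293 cells stably expressing mu, or both mu and delta, opioid receptors. The dual-transfected cells came from an outside lab, and cDNA for the chimeric Gα subunit Δ6-Gαqi4-myr was used. Signal was read as fluorescence in relative fluorescence units, giving EC50 and ΔRFU. Where a mu agonist and a delta antagonist were combined, they were co-administered at equimolar levels rather than given as a pretreatment.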"}, "[2]": {"settings": "cited from earlier work"}, "mu opioid receptors": {"biological_target": "mu opioid receptors (Homo sapiens, UniProt P35372)", "sequence (P35372 whole entry)": "as the sequence (P35372 whole entry) above", "type": "cell-based", "settings": "mu HEK-293 cells", "in_short": "as §1"}, "[3]": {"settings": "cited from earlier work", "remark": "listed apart in the source"}}, "data": [{"compound": "CN1CC[C@]23c4c5ccc(O)c4O[C@H]2[C@H](NC(=O)COCC(=O)NCCCCCCCNC(=O)COCC(=O)Nc2cccc4c6c([nH]c24)[C@@H]2Oc4c(O)ccc7c4[C@@]24CCN(CC2CC2)[C@@H](C7)[C@]4(O)C6)CC[C@@]3(O)[C@H]1C5", "note": "[MDAN-21]", "values": [{"measurement": "internalization of mu and delta cell-surface opioid receptors", "setting": "mu-delta heteromer", "result": "did not produce significant internalization"}, {"measurement": "calcium release ΔRFU", "setting": "[1]", "result": 468, "unit": "RFU"}, {"measurement": "EC50", "setting": "[1]; read-out: calcium release EC50", "result": 412, "unit": "nM"}, {"measurement": "place preference", "setting": "[2]", "result": "without tolerance, physical dependence, or place preference"}, {"measurement": "calcium release ΔRFU", "setting": "mu opioid receptors", "result": 420, "unit": "RFU"}, {"measurement": "EC50", "setting": "mu opioid receptors; read-out: calcium release EC50", "result": 851, "unit": "nM"}, {"measurement": "antinociception", "setting": "[3]", "result": "potent antinociception"}, {"measurement": "physical dependence", "setting": "[3]", "result": "without tolerance, physical dependence, or place preference"}, {"measurement": "tolerance", "setting": "[3]; mice", "result": "does not produce tolerance"}]}]}
